Experiments:
Type in all cases: cell-based
[1] = Modulatory activity at P-gp in human K562/DOX cells assessed as increase in nuclear concentration of pirarubicin by spectrofluorometric assay; settings: K562/Adr, read-out: I50
K562 [2] = assay: Intrinsic cytotoxicity against human K562 cells at 0.1 to 3 uM after 72 hrs by MTT assay; settings: k562, 72 h
Method in brief: (§1)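 K562 parental and P-gp-overexpressing K562/DOX cells, exponential phase (3 × 10⁵ cells/mL), seeded at 3000 cells/well. Test compounds alone at 0.1, 1.0 or 3.0 µM, without doxorubicin. Incubated 37 °C, 5% CO₂, 72 h. MTT added, further 3 h incubation, formazan crystals inspected microscopically.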

K562 [3] = assay: Intrinsic cytotoxicity against doxorubicin-resistant human K562 cells at 3 uM after 72 hrs by MTT assay; settings: k562, 72 h; method in brief: as §1
[4] = target: ATP-dependent translocase ABCB1 (Homo sapiens, UniProt P08183); assay: Modulatory activity at P-gp in doxorubicin-resistant human K562 cells assessed as MDR-reversing activity by measuring doxorubicin-induced cell mortality after 72 hrs by MTT assay relative to untreated control; settings: k562, 72 h
Method in brief: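 K562/DOX (P-gp-overexpressing, doxorubicin-resistant) cells in exponential growth were seeded at 3000 cells/well. Doxorubicin was given alone or with modulator at 0.1, 1.0 or 3.0 µM, and incubated 72 h at 37 °C in 5% CO2. Viability was read by MTT with a further 3 h incubation. Reversal fold is the doxorubicin IC50 without modulator divided by the IC50 with modulator. Values are the mean of ≥3 determinations, each with quadruplicate cultures.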

Sequence of ATP-dependent translocase ABCB1 (P08183 whole entry): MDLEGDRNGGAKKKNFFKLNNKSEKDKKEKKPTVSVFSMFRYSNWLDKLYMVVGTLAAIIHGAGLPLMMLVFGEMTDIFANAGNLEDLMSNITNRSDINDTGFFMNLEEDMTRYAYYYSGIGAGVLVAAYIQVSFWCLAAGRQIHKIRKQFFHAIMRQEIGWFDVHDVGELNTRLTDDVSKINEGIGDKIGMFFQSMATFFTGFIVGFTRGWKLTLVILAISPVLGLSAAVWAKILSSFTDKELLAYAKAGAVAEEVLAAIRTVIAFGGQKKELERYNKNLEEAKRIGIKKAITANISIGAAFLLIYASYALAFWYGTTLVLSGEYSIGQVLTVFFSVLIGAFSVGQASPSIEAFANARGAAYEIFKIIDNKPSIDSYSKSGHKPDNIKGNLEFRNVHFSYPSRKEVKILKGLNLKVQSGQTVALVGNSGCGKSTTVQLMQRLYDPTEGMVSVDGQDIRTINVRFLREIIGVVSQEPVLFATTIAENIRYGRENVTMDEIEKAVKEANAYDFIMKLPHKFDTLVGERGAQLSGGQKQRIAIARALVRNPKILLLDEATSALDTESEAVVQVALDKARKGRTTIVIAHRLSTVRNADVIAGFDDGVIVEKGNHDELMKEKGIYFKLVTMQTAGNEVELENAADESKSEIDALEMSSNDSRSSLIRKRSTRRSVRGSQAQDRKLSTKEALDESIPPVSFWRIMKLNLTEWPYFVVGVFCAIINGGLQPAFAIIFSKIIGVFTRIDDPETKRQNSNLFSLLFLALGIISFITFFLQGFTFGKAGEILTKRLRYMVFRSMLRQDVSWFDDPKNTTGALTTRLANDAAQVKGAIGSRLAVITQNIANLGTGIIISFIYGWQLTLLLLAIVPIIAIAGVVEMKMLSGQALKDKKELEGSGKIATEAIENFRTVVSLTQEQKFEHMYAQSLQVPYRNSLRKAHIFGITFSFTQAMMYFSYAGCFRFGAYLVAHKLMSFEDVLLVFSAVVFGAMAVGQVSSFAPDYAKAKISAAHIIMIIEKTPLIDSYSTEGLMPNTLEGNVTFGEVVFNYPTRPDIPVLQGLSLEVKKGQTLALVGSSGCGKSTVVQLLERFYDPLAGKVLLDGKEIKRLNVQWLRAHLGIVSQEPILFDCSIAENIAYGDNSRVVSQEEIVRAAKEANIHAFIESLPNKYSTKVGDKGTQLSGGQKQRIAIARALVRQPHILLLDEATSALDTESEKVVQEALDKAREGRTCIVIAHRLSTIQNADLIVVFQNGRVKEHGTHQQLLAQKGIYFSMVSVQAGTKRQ

SMILES	IC50 [1] [nM]	further results
C=C[C@@H]1CN2CC[C@H]1C[C@H]2[C@H](OCC(=O)OCCCCCN(C)CCCCCOC(=O)/C=C/c1cc(OC)c(OC)c(OC)c1)c1ccnc2ccc(OC)cc12	3430	–
C=C[C@@H]1CN2CC[C@H]1C[C@H]2[C@H](OCC(=O)OCCCN(C)CCCOC(=O)/C=C/c1cc(OC)c(OC)c(OC)c1)c1ccnc2ccc(OC)cc12	5060	–
C=C[C@@H]1CN2CC[C@H]1C[C@H]2[C@@H](OCC(=O)OCCCN(C)CCCOC(=O)/C=C/c1cc(OC)c(OC)c(OC)c1)c1ccnc2ccc(OC)cc12	4790	–
COc1ccc2nccc(C(=O)OCCCN(C)CCCOC(=O)/C=C/c3cc(OC)c(OC)c(OC)c3)c2c1	880	–
COc1cc(/C=C/C(=O)OCCCN(C)CCCOC(=O)C2c3ccccc3-c3ccccc32)cc(OC)c1OC	500	–
COc1cc(C#CC(=O)OCCCN(C)CCCOC(=O)c2cc(OC)c(OC)c(OC)c2)cc(OC)c1OC	1000	–
COc1cc(C#CC(=O)OCCCN(C)CCCOC(=O)c2c3ccccc3cc3ccccc23)cc(OC)c1OC	700	–
C=C[C@@H]1CN2CC[C@H]1C[C@H]2[C@@H](OCC(=O)OCCCCCN(C)CCCCCOC(=O)/C=C/c1cc(OC)c(OC)c(OC)c1)c1ccnc2ccc(OC)cc12	2650	–
COc1ccc2nccc(C(=O)OCCCCCN(C)CCCCCOC(=O)/C=C/c3cc(OC)c(OC)c(OC)c3)c2c1	750	–
COc1cc(C#CC(=O)OCCCCCN(C)CCCCCOC(=O)c2cc(OC)c(OC)c(OC)c2)cc(OC)c1OC	290	–
COc1cc(C#CC(=O)OCCCCCN(C)CCCCCOC(=O)c2c3ccccc3cc3ccccc23)cc(OC)c1OC	340	–
COc1cc(/C=C/C(=O)OCCCN(C)CCCCCOC(=O)c2cc(OC)c(OC)c(OC)c2)cc(OC)c1OC	270	–
COc1cc(/C=C/C(=O)OCCCCCN(C)CCCOC(=O)c2cc(OC)c(OC)c(OC)c2)cc(OC)c1OC	120	–
COc1cc(/C=C/C(=O)OCCCCN(C)CCCCOC(=O)c2cc(OC)c(OC)c(OC)c2)cc(OC)c1OC	1530	–
COc1cc(/C=C/C(=O)OCCCN(C)CCCCCOC(=O)c2c3ccccc3cc3ccccc23)cc(OC)c1OC	40	Activity (K562 [2]): Non-toxic; Activity (K562 [3]): <= 20%
COc1cc(/C=C/C(=O)OCCCCCN(C)CCCOC(=O)c2c3ccccc3cc3ccccc23)cc(OC)c1OC	40	Activity (K562 [2]): Non-toxic; Activity (K562 [3]): <= 20%; mortality [4]: 100%
COc1cc(/C=C/C(=O)OCCCCN(C)CCCCOC(=O)c2c3ccccc3cc3ccccc23)cc(OC)c1OC	70	Activity (K562 [2]): Non-toxic; Activity (K562 [3]): <= 20%; mortality [4]: 100%
COc1cc(C#CC(=O)OCCCN(C)CCCCCOC(=O)c2cc(OC)c(OC)c(OC)c2)cc(OC)c1OC	260	–
COc1cc(C#CC(=O)OCCCCCN(C)CCCOC(=O)c2cc(OC)c(OC)c(OC)c2)cc(OC)c1OC	310	–
COc1cc(C#CC(=O)OCCCCN(C)CCCCOC(=O)c2cc(OC)c(OC)c(OC)c2)cc(OC)c1OC	1030	–
COc1cc(C#CC(=O)OCCCN(C)CCCCCOC(=O)c2c3ccccc3cc3ccccc23)cc(OC)c1OC	110	–
COc1cc(C#CC(=O)OCCCCCN(C)CCCOC(=O)c2c3ccccc3cc3ccccc23)cc(OC)c1OC	100	–
COc1cc(C#CC(=O)OCCCCN(C)CCCCOC(=O)c2c3ccccc3cc3ccccc23)cc(OC)c1OC	100	–
COc1cc(/C=C/C(=O)OCCCCCN(C)CCCOC(=O)C2c3ccccc3-c3ccccc32)cc(OC)c1OC	190	–
COc1cc(/C=C/C(=O)OCCCN(C)CCCCCOC(=O)C2c3ccccc3-c3ccccc32)cc(OC)c1OC	350	–
COc1cc(/C=C/C(=O)OCCCCN(C)CCCCOC(=O)C2c3ccccc3-c3ccccc32)cc(OC)c1OC	110	–

— ChEMBL document CHEMBL3351386, “Multidrug resistance (MDR) reversers: High activity and efficacy in a series of asymmetrical N,N-bis(alkanol)amine aryl esters” (Eur J Med Chem, 2014)
